# Compound activity deposited in PubChem by The Scripps Research Institute Molecular Screening Center.
# TAAR1 antagonist: antagonists of human TAAR1; Q96RJ0; CHO RD-HGA16 TAAR1, Fluo-8 calcium fluorescence, antagonist; inhibition, % at 3 µM; 1.5% of 360,000 active; AID 624466;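 active = inhibition above a per-plate cutoff, the mean inhibition of test compounds on that plate plus 3 SD, cut at about 49% in these data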;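 also: 0% = DMSO plus EC80 beta-PEA response and 100% = DMSO alone without agonist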
#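 Test system: CHO RD-HGA16 cells bearing hTAAR1 | Reagent: β-PEA, EC80 | Compound dosing: 3 µM, single point | Schedule: Dye loading 75 min at 37 °C, then 30 min room temperature | Signal: Calcium fluorescence with Fluo-8 | Evaluation: Percent inhibition of PEA-evoked calcium signal, max/basal emission ratio | Control set: DMSO-only wells and EC80 β-PEA-stimulated wells | Repeats: Singlicate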
# OX1R antag-1: antagonists of human orexin 1 receptor; inhibition, % at 5 µM; O43613; AID 434989; CHO/OX1R cells, Fluo-8 calcium fluorescence, orexin A; 0.43% of 330,000 active;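 active = inhibition above its plate's threshold, mean inhibition of all tested compounds on the plate plus 3 SD, cut at about 37% in these data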;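 also: 0% = orexin A challenge wells and 100% = SB-334867-A antagonist wells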
# Target sequence (O43613 whole entry, looked up): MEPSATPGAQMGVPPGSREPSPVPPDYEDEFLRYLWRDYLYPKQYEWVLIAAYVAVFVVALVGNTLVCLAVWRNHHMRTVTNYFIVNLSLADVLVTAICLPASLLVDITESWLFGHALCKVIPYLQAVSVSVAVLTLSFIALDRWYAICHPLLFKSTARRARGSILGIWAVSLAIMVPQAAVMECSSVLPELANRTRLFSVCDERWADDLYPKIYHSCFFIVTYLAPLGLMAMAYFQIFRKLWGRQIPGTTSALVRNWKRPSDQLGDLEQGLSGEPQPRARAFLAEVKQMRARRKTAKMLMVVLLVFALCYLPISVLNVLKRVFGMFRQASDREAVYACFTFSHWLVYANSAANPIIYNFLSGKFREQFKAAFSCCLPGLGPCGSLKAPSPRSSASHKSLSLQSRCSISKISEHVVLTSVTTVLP
# TAAR1 agonist: agonists of human TAAR1; Q96RJ0; CHO RD-HGA16 TAAR1, Fluo-8 calcium fluorescence; vehicle wells 0%, saturating PEA agonist 100%; activation, % at 3 µM; 0.99% of 360,000 active;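 active = activation above the mean activation of all test compounds in the run plus 3 SD, cut at about 38% in these data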
#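 Test system: RD-HGA16 (CHO) cells co-expressing Gα16 and hTAAR1 / Benchmarks: DMSO vehicle as 0%, PEA at EC100 as 100% / Repeats: no replicates (n 1) / Measure: % activation from peak over basal fluorescence ratio, DMSO-to-PEA scaled / Timing: 17-24 h plating, Fluo-8 75 min 37 °C, 30 min RT / Technique: kinetic Fluo-8 calcium fluorescence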
# OX1R antag-2: blocks the human orexin 1 receptor; 1.8% of 330,000 active; O43613; inhibition, % at 6.6 µM; OX1R-expressing cells, FRET antagonist read-out; in the data active = inhibition mostly above about 38%, no sharp cut-off; inactive = mostly below about 40%;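 also: 0% = agonist challenge alone and 100% = reference antagonist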
# CHO parental Ca: signal in parental CHO cells, OX1R antagonist counter-screen; parental CHO-K1, ATP-induced calcium, Fluo-8 fluorescence; 0.63% of 330,000 active; inhibition, % at 5.6 µM;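 active = inhibition above that plate's mean sample inhibition plus 3 SD, cut at about 26% in these data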;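 also: 0% = ATP-challenged DMSO wells and 100% = DMSO wells without ATP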
#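 Test system: untransfected parental CHO cell line; also added: ATP stimulus; dosing: 5.6 µM, single dose; signal: calcium-sensitive Fluo-8 fluorescence; measure: percent inhibition of ATP-evoked calcium rise, normalized to controls; benchmarks: low control ATP plus DMSO, high control DMSO only; replication: one well per compound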
# The depositor's hits bear a star; / = no result shown. Hits are enriched below; roughly 4% of the tested compounds scored in any of these assays.
SMILES,TAAR1 antagonist,OX1R antag-1,TAAR1 agonist,OX1R antag-2,CHO parental Ca
Cn1c(CBr)c(C(=O)c2ccc([N+](=O)[O-])cc2)c(=O)n(C)c1=O,-13,-16,0,51*,-5
CC(=O)c1ccc(NC(=O)/C(Cl)=C/c2ccccc2)cc1,1,-8,4,18,42*
O=C(OCC(=O)N(CCc1ccccc1)Cc1ccccc1)c1ccccc1O,48,-12,4,18,1
Cc1ccc(S(=O)(=O)N2CCN(C)CC2)c2nsnc12,-6,9,-3,50*,0
CCn1c(C)nc2cc(C(=O)OC(C(F)(F)C(F)F)C(F)(F)C(F)F)ccc21,35,66*,7,32,26
CCN(CC)c1ccc(/C=C2\CCC(/C=N/NC(=O)c3ccc(=O)n(C)c3)=C2N2CCOCC2)cc1,41,4,22,9,-3
Nc1nc(-c2ccccc2)nc2nonc12,8,/,-1,/,/
CN(C(=O)c1ccccc1OCc1ccc(F)cc1)c1c(N)n(Cc2ccccc2)c(=O)[nH]c1=O,-51,/,3,/,/
Cc1nc(Nc2ccc3c(c2)OCCO3)c2oc3ccccc3c2n1,-1,-24,-1,55*,-32
COc1ccc(S(=O)(=O)N2CCN(c3ccc(C)cc3C)CC2)cc1OC,-6,-25,0,14,36*
CCc1ccc(S(=O)(=O)/N=C2/C=C(Sc3ncn[nH]3)C(=O)c3ccccc32)cc1,/,-14,/,68*,-12
Cc1cc(C)nc(Nc2nc(C(N)Cc3ccc(C(F)(F)F)cc3)cs2)n1 (stereo not drawn),35,/,47*,/,/
C=CCSc1nsc(NC(=O)Nc2ccc(F)cc2)n1,43,-1,10,70*,51*
Cc1ccc(-c2ccc(CN3C(CC(C)C)C(=O)N(Cc4cn(CCC5OCCO5)nn4)CCS3(=O)=O)cc2)cc1 (stereo not drawn),55*,/,8,/,/
CCCCOC(=O)c1[nH]c2c(c1C)C(=O)CC(c1cc(OC)c(OC)c(OC)c1)C2 (stereo not drawn),46,8,3,36,62*
COc1ccc2cc3cc(C(=O)NCc4ccco4)oc3nc2c1,-16,-21,1,54*,-7
COCc1[nH]nc2c1C(c1ccccc1)N(Cc1ccccc1)C2=O (stereo not drawn),-3,/,0,/,/
CCN(CC)S(=O)(=O)c1ccc(Oc2ccc(S(=O)(=O)N(CC)CC)cc2)cc1,6,33,8,14,58*
CCOc1cccc2sc(N(CCCN(C)C)C(=O)c3ccc(S(=O)(=O)N(C)Cc4ccccc4)cc3)nc12,54*,-18,35,45,5
CCCCOCC1CN(CCCC)S(=O)(=O)c2c(cccc2N(C)S(=O)(=O)c2ccc(C)cc2)O1 (stereo not drawn),3,/,0,/,/
O=C(COC(=O)c1cc(=O)[nH]c2ccccc12)Nc1nc(-c2ccccc2)cs1,50*,-1,7,13,-6
OC(c1ccccc1)(c1ccccc1)C1CCN(CCCOc2cccc(OC(F)(F)F)c2)CC1,37,/,20,/,/
CCc1ccc(C(=O)NCC2COc3ccccc3O2)o1 (stereo not drawn),-2,-18,6,19,-12
COc1ccccc1CNc1ncnc2nc[nH]c12,1,-10,1,13,5
COc1cc(CNC(=O)Nc2nc(C(N)Cc3ccc(Cl)cc3)cs2)cc(OC)c1OC (stereo not drawn),22,/,11,/,/
CC(C)(C)C(=O)Nc1ccccc1C(=O)Nc1cc(Cl)ccc1Cl,27,-33,54*,15,-15
CN(C)C(=O)c1ccc(-n2cccn2)nc1,3,-7,3,12,4
